Measured values published in ChEMBL document CHEMBL1156777, “Synthesis and antiprotozoal activity of cationic 1,4-diphenyl-1H-1,2,3-triazoles” (J Med Chem, 2010).
Calls of active or inactive are those of the source. No cut-off for these calls is given here.

Legend:
[1] = tested on: Trypanosoma brucei rhodesiense; experiment: Antitrypanosomal activity against Trypanosoma brucei rhodesiense STIB900 infected in NMRI mouse assessed as mean parasitemia relaps day at 1 mg/kg, ip; format: functional; conditions: route intraperitoneal
Method in brief: (§1)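 Female NMRI mice infected ip with 2 × 10⁴ STIB900 bloodstream forms. Groups of four dosed ip daily on days 3–6 postinfection; compounds in DMSO diluted with water to 10% final DMSO. Untreated infected controls. Tail-blood parasitaemia checked on days 7 and 10, twice weekly to day 30, then weekly to day 60. Relapse day recorded for mean relapse day; cure means parasite-free survival to day 60.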

[2] = Selectivity index, ratio of IC50 for rat L6 cells to IC50 for Leishmania donovani MHOM/SD/62/1S-CL2D; format: toxicity, cell-based; conditions: read-out: Ratio IC50
Method in brief: (§2)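 Each index is L6 IC50 divided by parasite IC50. L6 values are from the 70 h resazurin assay. T. b. rhodesiense STIB900 values are from the 70 h resazurin assay. P. falciparum K1 values are from erythrocytic-stage [³H]-hypoxanthine incorporation: 48 h drug exposure, then 24 h with label. L. donovani values are from the 72 h axenic amastigote CellTiter assay.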

[3] = tested on: Mus musculus; experiment: Toxicity in NMRI mouse infected with Trypanosoma brucei rhodesiense STIB900 assessed as survival at 5 mg/kg, ip after administered for 4 consecutive days from day 3 postinfection measured after 7 to 30 days; format: organism-based; design: dose 5 mg/kg, route intraperitoneal; conditions: in vivo; method in brief: as §1
[4] = Selectivity index, ratio of IC50 for rat L6 cells to IC50 for Plasmodium falciparum K1; format: toxicity, cell-based; conditions: read-out: Ratio IC50; method in brief: as §2
[5] = tested on: Leishmania donovani; experiment: Antileishmanial activity against Leishmania donovani MHOM/SD/62/1S-CL2D; format: functional, organism-based
Method in brief: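 Axenic amastigotes (MHOM/SD/62/1S-CL2_D) adapted from promastigotes and grown in amastigote medium at 37 °C. 6 × 10⁴ parasites per well were exposed to 2-fold serial dilutions for 72 h at 37 °C in humidified 5% CO₂. Growth was read with tetrazolium CellTiter reagent as absorbance at 490 nm. IC50 came from a four-parameter dose–response fit; duplicate determinations were averaged.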

[6] = tested on: Trypanosoma brucei rhodesiense; experiment: Antitrypanosomal activity against Trypanosoma brucei rhodesiense STIB900 infected in NMRI mouse assessed as mean parasitemia relaps day at 10 mg/kg, ip; format: functional; conditions: route intraperitoneal
Method in brief: (§3)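 Single-dose ip regimen at 10 mg/kg in female NMRI mice infected ip with 2 × 10⁴ STIB900 bloodstream forms, four mice per group. Dosing solution was DMSO diluted with water to 10% final DMSO. Tail-blood parasitaemia followed to day 60 postinfection, with relapse day recorded; untreated infected controls.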

[7] = tested on: Trypanosoma brucei rhodesiense; experiment: Antitrypanosomal activity against Trypanosoma brucei rhodesiense STIB900 after 70 hrs by alamar blue assay; format: functional, organism-based; conditions: STIB900, 70 h
[8] = Selectivity index, ratio of IC50 for rat L6 cells to IC50 for Trypanosoma brucei rhodesiense STIB900; format: toxicity, cell-based; conditions: read-out: Ratio IC50; method in brief: as §2
[9] = tested on: L6; experiment: Cytotoxicity against rat L6 cells after 70 hrs by alamar blue assay; format: cell-based; conditions: L6, 70 h
Method in brief: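 Cells were exposed to serial dilutions for 70 h at 37 °C, 5% CO₂, then given resazurin for 2–3 h. IC50 came from sigmoidal curves; two independent runs in duplicate. Top concentration was 90 μg/mL, converted to μM by molecular weight.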

[10] = tested on: Plasmodium falciparum; experiment: Antiplasmodial activity against chloroquine-resistant Plasmodium falciparum K1 infected in human erythrocytes after 48 hrs assessed as [3H]hypoxanthine incorporation by liquid scintillation counting; format: functional, organism-based
[11] = tested on: Mus musculus; experiment: Toxicity in NMRI mouse infected with Trypanosoma brucei rhodesiense STIB900 assessed as survival at 1 mg/kg, ip after administered for 4 consecutive days from day 3 postinfection measured after 7 to 30 days; format: organism-based; design: dose 1 mg/kg, route intraperitoneal; conditions: in vivo; method in brief: as §1
[12] = tested on: Mus musculus; experiment: Toxicity in NMRI mouse infected with Trypanosoma brucei rhodesiense STIB900 assessed as survival at 0.5 mg/kg, ip after administered for 4 consecutive days from day 3 postinfection measured after 7 to 30 days; format: organism-based; design: dose 0.5 mg/kg, route intraperitoneal; conditions: in vivo; method in brief: as §1
[13] = tested on: Trypanosoma brucei rhodesiense; experiment: Antitrypanosomal activity against Trypanosoma brucei rhodesiense STIB900 infected in NMRI mouse assessed as mean parasitemia relaps day at 0.5 mg/kg, ip; format: functional; conditions: route intraperitoneal; method in brief: as §1
[14] = tested on: Trypanosoma brucei rhodesiense; experiment: Antitrypanosomal activity against Trypanosoma brucei rhodesiense STIB900 infected in NMRI mouse assessed as mean parasitemia relaps day at 20 mg/kg, ip; format: functional; conditions: route intraperitoneal
Method in brief: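 Female NMRI mice were infected ip with 2 × 10⁴ STIB900 bloodstream forms, in groups of four. Compound in 10% DMSO/distilled water was given ip at 5 mg/kg daily on days 3–6 postinfection, with untreated infected controls. Tail-blood parasitaemia was checked on days 7 and 10, then twice weekly to day 30 and weekly to day 60. Relapse day was recorded for mean relapse day.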

[15] = tested on: Trypanosoma brucei rhodesiense; experiment: Antitrypanosomal activity against Trypanosoma brucei rhodesiense STIB900 infected in NMRI mouse assessed as mean parasitemia relaps day at 5 mg/kg, ip; format: functional; conditions: route intraperitoneal; method in brief: as §1
[16] = tested on: Mus musculus; experiment: Toxicity in NMRI mouse infected with Trypanosoma brucei rhodesiense STIB900 assessed as survival at 10 mg/kg, ip after administered 1 day postinfection measured after 7 to 30 days; format: organism-based; design: dose 10 mg/kg, route intraperitoneal; conditions: in vivo; method in brief: as §3
[17] = tested on: Plasmodium berghei; experiment: Antiplasmodial activity against Plasmodium berghei infected in mice (Mus musculus) assessed as inhibition of parasitaemia at 30 mg/kg, subcutaneous for 4 days; format: functional, organism-based; design: dose 30 mg/kg
Method in brief: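 P. berghei mouse model. Compound was given subcutaneously at 30 mg/kg daily for four days. The read-out was blood parasite count. For in vivo use, compounds were dissolved in DMSO and diluted with distilled water to 10% DMSO final.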

[18] = tested on: Mus musculus; experiment: Toxicity in NMRI mouse infected with Trypanosoma brucei rhodesiense STIB900 assessed as survival at 2 mg/kg, ip after administered for 4 consecutive days from day 3 postinfection measured after 7 to 30 days; format: organism-based; design: dose 2 mg/kg, route intraperitoneal; conditions: in vivo; method in brief: as §1
[19] = tested on: Mus musculus; experiment: Toxicity in NMRI mouse infected with Trypanosoma brucei rhodesiense STIB900 assessed as survival at 8 mg/kg, ip after administered for 4 consecutive days from day 3 postinfection measured after 7 to 30 days; format: organism-based; design: dose 8 mg/kg, route intraperitoneal; conditions: in vivo; method in brief: as §1

Row | SMILES | Activity [1] [days] | selectivity ratio [2] | Activity [3] | selectivity ratio [4] | IC50 [5] [nM] | Activity [6] [days] | IC50 [7] [nM] | selectivity ratio [8] | IC50 [9] [nM] | IC50 [10] [nM] | Activity [11] | Activity [12] | Activity [13] [days] | Activity [14] [days] | Activity [15] [days] | Activity [16] | Activity [17] | Activity [18] | Activity [19]
1 | COc1ccc(C2=NCCN2)cc1-c1cn(-c2cccc(C3=NCCN3)c2)nn1.Cl.Cl | 12 | > 36 | Non-toxic | > 12600 | 4900 | 14 | 6 | > 29300 | > 176000 | 14 | Toxic |  |  |  |  |  |  |  | 
2 | Cl.Cl.N=C(N)c1ccc(-c2cn(-c3ccc(C(=N)N)cc3)nn2)cc1 |  | < 1 | Non-toxic | 4050 | 9100 | 27 | 4 | 2020 | 8100 | 2 | Non-toxic | Toxic | 25.5 |  |  |  |  |  | 
3 | N=C(N)c1ccc(OCCCCCOc2ccc(C(=N)N)cc2)cc1 [PENTAMIDINE] |  |  |  |  |  |  |  |  |  |  |  |  |  | 26 | 20 |  |  |  | 
4 | COc1cc(C(=N)N)ccc1-c1cn(-c2cccc(C(=N)N)c2)nn1.Cl.Cl | 9.5 | 15 | Non-toxic | 23400 | 11000 | 23.5 | 5 | 32800 | 164000 | 7 | Toxic |  |  |  |  | Toxic |  |  | 
5 | Cl.Cl.Oc1cc(C2=NCCN2)ccc1-c1cn(-c2ccc(C3=NCCN3)cc2)nn1 |  | > 8 | Toxic | > 317000 | 24000 |  | 38 | > 5000 | > 190000 | 0.6 |  |  |  |  | 10 |  | inactive |  | 
6 | Nc1nc(N)nc(Nc2ccc([As]3SCC(CO)S3)cc2)n1 (stereo not given) [MELARSOPROL] | 20 |  |  |  |  |  |  |  |  |  |  |  |  |  |  |  |  | Non-toxic | Non-toxic
